Screening results: PubChem BioAssay, several laboratories
DAGLB inh = diacylglycerol lipase beta (human) inhibition. Q8NCG7. HEK293T DAGLB membrane lysate, EnzChek fluorogenic substrate. inhibition, % at 5.17 µM. hit rate 0.059% among 340,000. AID 504411; in the data active = inhibition above about 34%
NR2E3 ag-1 = agonists of human nuclear receptor NR2E3 | Q9Y5X4 | GST-NR2E3/biotin-RetCOR TR-FRET, 1536-well | inhibition of corepressor binding, % at 4.78 µM | hit rate 0.12% among 320,000;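 active = percent inhibition above the cutoff of mean plus 3 SD of all tested compounds, set per screening campaign, cut at about 20% in these data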
Target sequence (Q9Y5X4 whole entry, looked up): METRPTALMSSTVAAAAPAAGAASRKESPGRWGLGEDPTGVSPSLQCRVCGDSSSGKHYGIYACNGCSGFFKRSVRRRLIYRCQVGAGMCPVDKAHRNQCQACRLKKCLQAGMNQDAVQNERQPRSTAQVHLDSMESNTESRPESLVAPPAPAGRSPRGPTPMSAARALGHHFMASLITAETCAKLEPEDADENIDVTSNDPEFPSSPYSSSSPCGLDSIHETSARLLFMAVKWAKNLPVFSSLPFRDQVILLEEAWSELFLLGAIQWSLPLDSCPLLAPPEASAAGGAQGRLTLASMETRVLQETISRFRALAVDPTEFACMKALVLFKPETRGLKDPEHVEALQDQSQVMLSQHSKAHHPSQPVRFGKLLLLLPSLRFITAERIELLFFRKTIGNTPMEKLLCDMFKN
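system = GST-tagged NR2E3 plus biotinylated RetCOR corepressor | input = 1.35 nM GST-NR2E3 | also added = 7 nM biotin-RetCOR | schedule = 5 h incubation at 4 °C | measured by = TR-FRET with europium anti-GST and streptavidin-D2, 340 nm excitation | read-out = percent loss of FRET ratio relative to control wells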
HCV core dimer = HCV core protein dimerization inhibition; TR-FRET GST/Flag-core106 dimerization, 1536-well; inhibition, % at 5 µM; hit rate 0.33% among 300,000; AID 1899;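 active = inhibition above the mean of all tested compounds plus 3 SD, set per screening campaign, cut at about 45% in these data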
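Material: GST/Flag-tagged HCV core106 proteins. Incubation: 4 h, 22.5 °C incubation. Read-out basis: inhibition (%) from 671 over 617 nm ratio. Measured by: TR-FRET, excitation 340 nm, emission 617 and 671 nm.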
Vif inh = blocks HIV Vif function; hit rate 0.35% among 340,000; inhibition, % at 7.49 µM; AID 602346; HEK293T cells, Vif self-association by quenched fluorescence, imaging, 24 h; in the data active = inhibition above about 50%, passing the limit was not always enough
NR2E3 ag-2 = agonists of human NR2E3 nuclear receptor | inhibition of corepressor binding, % at 3.98 µM | hit rate 0.35% among 360,000 | CHO-S Gal4-NCOR/VP16-NR2E3 two-hybrid, luciferase | Q9Y5X4 | AID 602229;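 active = inhibition above the mean of all tested compounds plus 3 SD, cut at about 70% in these data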;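 note: higher means lower luciferase signal from less NR2E3 corepressor binding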
MT1-MMP act inh = blocks activation of human MT1-MMP | P50281 | HT1080 RFP-PRO-GFP cells, GFP/RFP ratio fluorescence, overnight; percent of plate control window, DMSO zero | GFP/RFP ratio change, % at 20 µM | hit rate 0.061% among 360,000;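 active = GFP/RFP ratio change of at least 30% with cell ATP level not reduced by more than half and red fluorescence within 50% of control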
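Read-out: GFP/RFP fluorescence ratio; Test system: RFP-PRO-GFP reporter HT1080 cells; Compound dosing: single-point 20 µM compound, 1% DMSO; Times: overnight compound exposure at 37 °C.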
NR2E3 ag confirm = confirmation of human NR2E3 agonists | AID 624378 | CHO-S mammalian two-hybrid NR2E3-NCOR, luciferase luminescence | shares compounds with NR2E3 ag-2 | inhibition, % at 3.98 µM | hit rate 51% among 2,300;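 active = average inhibition above a cutoff equal to the mean inhibition of all tested compounds plus one SD, cut at about 70% in these data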
VP16 counter = counter-screen for NR2E3 agonists: GAL4-VP16 reporter inhibitors; shares compounds with NR2E3 ag-2; inhibition, % at 3.98 µM; CHO-S GAL4-VP16 luciferase reporter, luminescence; hit rate 29% among 2,300;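 active = mean inhibition above a cutoff equal to the average over all tested compounds plus one standard deviation, cut at about 70% in these data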;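 note: luciferase from a UAS reporter driven by GAL4-VP16 transactivation; higher means less reporter light so more repression of VP16 activity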
Each line names hits and unclear results; the compound was inactive in the other large screens (follow-up assays come after a bar, where shown). An excerpt weighted towards active compounds, which were near 1.1% of everything screened.

O=C(C1CCC(CNS(=O)(=O)c2cccs2)CC1)N1CCCCC1 (stereo unspecified)	none
O=C(C1=C(O)C(=O)N(CCN2CCOCC2)C1c1cccc(O)c1)c1cc2ccccc2o1 (stereo unspecified)	none (no result: NR2E3 ag-1, HCV core dimer)
OCC1OC(n2cnc3c(NCc4ccccc4O)ncnc32)C(O)C1O (stereo unspecified)	NR2E3 ag-2 71.6 (no result: NR2E3 ag-1, HCV core dimer) | NR2E3 ag confirm inactive | VP16 counter inactive
CO/N=C/c1ccc(N2CCN(C(=O)c3ccc(Cl)cc3Cl)CC2)c([N+](=O)[O-])c1	NR2E3 ag-2 76 | NR2E3 ag confirm 91 | VP16 counter 76
COc1ccc(CCNc2ccc(N3C(=O)CC(C)C3=O)cc2[N+](=O)[O-])cc1OC (stereo unspecified)	NR2E3 ag-2 75 | NR2E3 ag confirm inactive | VP16 counter 73
Cc1cccc(OC(=O)NCCOC(=O)N(O)c2ccc(Cl)cc2)c1	NR2E3 ag-2 81 | NR2E3 ag confirm 83 | VP16 counter 71
O=C(CCc1nnc(COc2ccccc2)o1)NCCc1cccs1	none (no result: Vif inh)
CC(=O)Cn1nnc2sc3c(c2c1=O)CCC(C(C)(C)C)C3 (stereo unspecified)	none
C/C(=N\NC(=O)c1ccccc1C)c1cccnc1	none
Nc1nc(-c2ccccn2)nc(N)c1Cc1c(F)cccc1Cl	NR2E3 ag-2 86 | NR2E3 ag confirm 98 | VP16 counter inactive
CC(=O)Oc1ccc(N2C(=O)C3C(C2=O)C(C(=O)c2ccc(Cl)cc2)N2CCCC32)cc1 (stereo unspecified)	none
CC1CC(C)CN(CCCNS(=O)(=O)c2ccc3c(c2)CCN3C(=O)C2CC2)C1 (stereo unspecified)	none
O=C(NC(Nc1nc2ccc([N+](=O)[O-])cc2s1)(C(F)(F)F)C(F)(F)F)c1cccnc1	NR2E3 ag-2 101 | NR2E3 ag confirm 98 | VP16 counter 89
Nc1nc2ccc(Cl)cc2cc1C(=O)NCCc1c[nH]c2ccccc12	NR2E3 ag-2 93 (no result: DAGLB inh, NR2E3 ag-1, HCV core dimer, Vif inh) | NR2E3 ag confirm 94 | VP16 counter 83
CC(C)c1cc2c(c(O)c1O)[C@@]13CCCC(C)(C)C1CC2OC3=O (stereo partly specified)	NR2E3 ag-2 85 | NR2E3 ag confirm 92 | VP16 counter inactive
CN(C)S(=O)(=O)N1CCC(Oc2cccc(C(=O)NC3CCCCC3)c2)CC1	none | NR2E3 ag confirm inactive | VP16 counter inactive
CCN(CC)CCCNC(=O)c1ccc2c3n(nc2c1)-c1ccc(Cl)cc1CO3	none
O=C(Nc1cccc(Cl)c1)c1cc(N=Nc2ccc([N+](=O)[O-])cc2Cl)ccc1O	NR2E3 ag-2 71 | NR2E3 ag confirm 100 | VP16 counter 92
CC(C)(C)C(=O)Nc1ccc(NC(=O)c2ccco2)nc1	NR2E3 ag-2 88 | NR2E3 ag confirm inactive | VP16 counter inactive
CCCCCCC(=O)N1C/C=C\C(c2ccc(OC)cc2)N(Cc2ccc(F)cc2)C(=O)C1 (stereo unspecified)	none | NR2E3 ag confirm inactive | VP16 counter inactive
CC1CCN(Cc2c(C(=O)N/N=C/c3cc(Cl)ccc3O)nnn2-c2nonc2N)CC1	none
Cc1cc(O)c(C(C)C)cc1N=Cc1ccc(N(C)C)cc1	none (no result: NR2E3 ag-1, HCV core dimer)
COc1cc(C)ccc1S(=O)(=O)NC(=O)C1(C)CCN1C(=O)c1ccc(C(F)(F)F)nc1C (stereo unspecified)	none (no result: DAGLB inh, NR2E3 ag-1, HCV core dimer)
O=C(O)C1C2C=CC(O2)C1C(=O)Nc1ccc2c(c1)OCCO2 (stereo unspecified)	none (no result: DAGLB inh, Vif inh, NR2E3 ag-2, MT1-MMP act inh)
Cc1cc(/C=N/n2cnnc2)c(C)n1-c1ccc(OCc2ccc(F)cc2)cc1	none | NR2E3 ag confirm 96 | VP16 counter 85
Cc1cnc(NC(=O)CN2CCN(c3ccccn3)CC2)s1	Vif inh 114.1 | NR2E3 ag confirm 93.9 | VP16 counter inactive
N#Cc1ccc(-c2csc(NC(=O)c3ccc(N4C(=O)CCC4=O)cc3)n2)cc1	none
O=C(NCc1ccc2c(c1)OCO2)c1nnc(Cc2ccc(F)cc2)o1	none
CC1Sc2ccc(S(=O)(=O)N3CCN(c4ccccc4)CC3)cc2NC1=O (stereo unspecified)	none
CCCNC(=O)NC(=O)CSc1ccc2c(c1)OCCO2	none
N#CC(c1ccc(F)cc1)c1ccc(C(=O)c2ccc(F)cc2)cc1 (stereo unspecified)	none
C=CCNc1ncnc2c1ncn2[C@H]1CN(C2CCCC2)C[C@@H](CO)O1	none (no result: DAGLB inh, NR2E3 ag-1, HCV core dimer)
Cc1nc2ccccc2c(N)c1C(=O)/C=C/c1ccccc1	none | NR2E3 ag confirm inactive | VP16 counter inactive
Cc1ccc(C(C#N)c2ccc(C(=O)c3ccc(F)cc3)cc2)cc1 (stereo unspecified)	none | NR2E3 ag confirm inactive | VP16 counter inactive
CCc1ccc(/C(C)=N/NC(=O)CNC(=O)/C=C/c2ccco2)cc1	none (no result: MT1-MMP act inh)
O=C1CCC/C(=N/NC(=O)c2cc(NS(=O)(=O)c3cccs3)cc(NS(=O)(=O)c3cccs3)c2)C1	none
COc1cccc(NC(=O)Nc2nc(SC)ns2)c1	none
CCOC(=O)CC1(C)Sc2ccccc2N1S(=O)(=O)c1ccc(C)cc1 (stereo unspecified)	none (no result: DAGLB inh, NR2E3 ag-1, HCV core dimer, Vif inh, NR2E3 ag-2)
CCCOc1ccc(CN(CCC#N)C(=S)NC(=O)c2ccccc2)cc1	none | NR2E3 ag confirm inactive | VP16 counter inactive
CN1C(=O)[C@H]2[C@@H](/C=C/c3ccccc3)N3C(=O)CN(Cc4ccccn4)C(=O)[C@@]3(C)[C@H]2C1=O	none
O=C(NCc1cccnc1)/C(=C/c1ccc(-c2cccc(C(F)(F)F)c2)o1)NC(=O)c1ccccc1	none
CCN1/C(=C/c2sc(-c3ccccc3C)c[n+]2C)Sc2ccccc21	NR2E3 ag-2 90 (no result: NR2E3 ag-1, HCV core dimer) | NR2E3 ag confirm 99 | VP16 counter 85
C/C(=N\NC(=S)Nc1cccc(C)c1)c1ccccc1	NR2E3 ag-2 71 | NR2E3 ag confirm inactive | VP16 counter inactive
Cc1ccc(-c2ccc(C(=O)O)c(C)n2)cc1	none
Cc1nc2c(C(=O)NCCC(C)C)c[nH]n2c(=O)c1Cl	none
COc1ccc(-c2c(-c3ccsc3)oc3c2C(O)CCC3)cn1 (stereo unspecified)	none (no result: DAGLB inh, NR2E3 ag-1, HCV core dimer, Vif inh)
COc1ccc(CCN2C(=O)CSC2=Nc2ccc(C(C)C)cc2)cc1OC	none (no result: DAGLB inh) | NR2E3 ag confirm 83 | VP16 counter 75
CNC(=S)N1CCc2cc(OC)c(OC)cc2C1	none
CC(=O)c1sc2nc(-c3cccs3)ccc2c1N	none
COc1cccc(OCC(O)CN2CCC(CN3C(=O)c4cccc5cccc(c45)C3=O)CC2)c1 (stereo unspecified)	none
